Assay results as given in ChEMBL document CHEMBL1135609, “Discovery of gamma-lactam hydroxamic acids as selective inhibitors of tumor necrosis factor alpha converting enzyme: design, synthesis, and structure-activity relationships” (J Med Chem, 2002).

How the values were obtained:
[1] = (§1) The compound was administered intravenously at a dose of 4 mg/Kg for determination of volume of distribution at steady state; type: ADME, organism-based, Canis lupus familiaris; details: dog, in vivo, iv, read-out: Vss
Summary of the method: (§2)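 Sprague Dawley rats and Beagle dogs were dosed in cassette fashion, iv at 4 mg/kg or orally at 8 mg/kg. Plasma samples were analysed by LC–MS–MS. The iv arm gave clearance, volume of distribution at steady state, terminal half-life and AUC. The oral arm gave tmax and bioavailability. Two animals were used per dosing group.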

[2] = (§3) The compound was administered intravenously at a dose of 4 mg/Kg for determination of systemic clearance; type: ADME, organism-based, Canis lupus familiaris; details: dog, in vivo, iv; summary of the method: as §2
[3] = target: Stromelysin-1 (Homo sapiens, UniProt P08254); assay: Affinity for Matrix metalloprotease-3 (MMP-3)
Sequence of Stromelysin-1 (P08254 whole entry): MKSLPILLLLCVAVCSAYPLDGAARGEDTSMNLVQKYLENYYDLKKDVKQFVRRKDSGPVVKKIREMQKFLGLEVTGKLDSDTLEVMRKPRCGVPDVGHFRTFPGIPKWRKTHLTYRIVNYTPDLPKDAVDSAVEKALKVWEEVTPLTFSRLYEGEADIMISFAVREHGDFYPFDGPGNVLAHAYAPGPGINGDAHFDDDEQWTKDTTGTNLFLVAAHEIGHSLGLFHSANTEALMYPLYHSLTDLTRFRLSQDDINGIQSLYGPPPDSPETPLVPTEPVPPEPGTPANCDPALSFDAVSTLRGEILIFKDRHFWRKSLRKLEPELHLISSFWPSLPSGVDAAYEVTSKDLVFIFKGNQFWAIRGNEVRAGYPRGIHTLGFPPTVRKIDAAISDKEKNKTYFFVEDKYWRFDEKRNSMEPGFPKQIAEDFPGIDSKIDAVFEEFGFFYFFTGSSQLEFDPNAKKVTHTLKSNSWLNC

[4] = target: Neutrophil collagenase (Homo sapiens, UniProt P22894); assay: Affinity for Matrix metalloprotease-8 (MMP-8)
Sequence of Neutrophil collagenase (P22894 whole entry): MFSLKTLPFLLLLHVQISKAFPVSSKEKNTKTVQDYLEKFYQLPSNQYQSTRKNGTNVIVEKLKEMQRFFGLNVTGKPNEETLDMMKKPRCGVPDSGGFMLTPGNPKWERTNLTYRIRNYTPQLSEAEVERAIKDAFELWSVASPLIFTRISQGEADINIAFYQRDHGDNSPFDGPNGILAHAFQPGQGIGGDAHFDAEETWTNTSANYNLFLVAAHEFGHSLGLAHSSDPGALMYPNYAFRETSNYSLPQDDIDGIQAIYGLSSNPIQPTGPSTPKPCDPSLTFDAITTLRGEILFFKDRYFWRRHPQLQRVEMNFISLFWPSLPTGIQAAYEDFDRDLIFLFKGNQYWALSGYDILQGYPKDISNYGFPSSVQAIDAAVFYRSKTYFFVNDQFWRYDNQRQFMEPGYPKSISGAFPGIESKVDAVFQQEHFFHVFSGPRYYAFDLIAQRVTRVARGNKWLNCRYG

[5] = target: T1, Matrilysin (Homo sapiens, UniProt P09237); assay: Affinity for Matrix metalloprotease-7 (MMP-7)
T1 sequence (P09237 whole entry): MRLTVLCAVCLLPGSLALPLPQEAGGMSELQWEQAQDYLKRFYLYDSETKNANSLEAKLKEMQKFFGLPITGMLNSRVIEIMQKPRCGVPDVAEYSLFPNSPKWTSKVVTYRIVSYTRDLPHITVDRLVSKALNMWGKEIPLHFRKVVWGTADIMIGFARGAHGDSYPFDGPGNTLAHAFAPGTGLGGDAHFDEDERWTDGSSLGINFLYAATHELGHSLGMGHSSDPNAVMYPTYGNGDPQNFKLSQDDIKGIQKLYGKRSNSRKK

[6] = target: Matrix metalloproteinase-9 (Homo sapiens, UniProt P14780); assay: Affinity towards Matrix metalloprotease-9 (MMP-9)
Sequence of Matrix metalloproteinase-9 (P14780 whole entry): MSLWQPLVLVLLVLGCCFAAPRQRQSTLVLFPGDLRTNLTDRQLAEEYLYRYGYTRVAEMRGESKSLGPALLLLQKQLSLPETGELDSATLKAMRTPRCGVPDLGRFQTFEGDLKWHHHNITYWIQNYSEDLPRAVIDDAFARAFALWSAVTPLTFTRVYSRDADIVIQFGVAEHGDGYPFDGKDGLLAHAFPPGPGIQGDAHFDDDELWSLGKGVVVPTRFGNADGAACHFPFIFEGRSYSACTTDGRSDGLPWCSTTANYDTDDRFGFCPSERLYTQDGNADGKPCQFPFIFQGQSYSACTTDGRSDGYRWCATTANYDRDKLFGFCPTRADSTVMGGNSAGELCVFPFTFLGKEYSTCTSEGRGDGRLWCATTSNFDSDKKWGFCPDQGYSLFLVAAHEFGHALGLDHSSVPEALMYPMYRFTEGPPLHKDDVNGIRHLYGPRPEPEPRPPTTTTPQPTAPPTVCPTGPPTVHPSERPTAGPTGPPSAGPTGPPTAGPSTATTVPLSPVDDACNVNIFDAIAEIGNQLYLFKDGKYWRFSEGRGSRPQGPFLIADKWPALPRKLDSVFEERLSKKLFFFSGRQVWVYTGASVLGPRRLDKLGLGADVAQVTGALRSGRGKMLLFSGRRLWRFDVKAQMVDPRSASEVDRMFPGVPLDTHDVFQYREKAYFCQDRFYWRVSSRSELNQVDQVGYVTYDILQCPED

[7] = target: 72 kDa type IV collagenase (Homo sapiens, UniProt P08253); assay: Affinity for Matrix metalloprotease-2 (MMP-2)
Sequence of 72 kDa type IV collagenase (P08253 whole entry): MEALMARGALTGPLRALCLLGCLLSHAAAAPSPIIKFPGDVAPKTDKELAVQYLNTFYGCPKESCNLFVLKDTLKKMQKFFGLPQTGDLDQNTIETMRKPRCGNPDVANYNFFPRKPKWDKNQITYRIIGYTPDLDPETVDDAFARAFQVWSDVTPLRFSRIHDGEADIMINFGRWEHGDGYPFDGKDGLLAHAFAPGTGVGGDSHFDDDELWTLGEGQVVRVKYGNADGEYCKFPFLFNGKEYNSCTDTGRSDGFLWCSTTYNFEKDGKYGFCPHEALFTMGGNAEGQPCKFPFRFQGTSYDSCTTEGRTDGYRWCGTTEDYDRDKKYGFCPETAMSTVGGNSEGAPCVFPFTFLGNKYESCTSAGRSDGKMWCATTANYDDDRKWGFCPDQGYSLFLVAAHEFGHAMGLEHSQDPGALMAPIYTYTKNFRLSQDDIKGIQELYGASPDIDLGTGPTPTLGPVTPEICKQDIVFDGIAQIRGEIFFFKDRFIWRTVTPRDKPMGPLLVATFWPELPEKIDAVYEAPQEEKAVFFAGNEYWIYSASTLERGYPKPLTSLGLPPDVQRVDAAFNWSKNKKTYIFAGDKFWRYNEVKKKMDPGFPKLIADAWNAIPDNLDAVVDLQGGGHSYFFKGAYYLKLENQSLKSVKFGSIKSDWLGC

[8] = target: Collagenase 3 (Homo sapiens, UniProt P45452); assay: Affinity for Matrix metalloprotease-13 (MMP-13)
[9] = target: Matrix metalloproteinase-14 (Homo sapiens, UniProt P50281); assay: Affinity for Matrix metalloprotease-14 (MMP-14)
[10] = target: Matrix metalloproteinase-15 (Homo sapiens, UniProt P51511); assay: Affinity for Matrix metalloprotease-15 (MMP-15)
[11] = target: Matrix metalloproteinase-16 (Homo sapiens, UniProt P51512); assay: Affinity for Matrix metalloprotease-16 (MMP-16)
Sequence of Matrix metalloproteinase-16 (P51512 whole entry): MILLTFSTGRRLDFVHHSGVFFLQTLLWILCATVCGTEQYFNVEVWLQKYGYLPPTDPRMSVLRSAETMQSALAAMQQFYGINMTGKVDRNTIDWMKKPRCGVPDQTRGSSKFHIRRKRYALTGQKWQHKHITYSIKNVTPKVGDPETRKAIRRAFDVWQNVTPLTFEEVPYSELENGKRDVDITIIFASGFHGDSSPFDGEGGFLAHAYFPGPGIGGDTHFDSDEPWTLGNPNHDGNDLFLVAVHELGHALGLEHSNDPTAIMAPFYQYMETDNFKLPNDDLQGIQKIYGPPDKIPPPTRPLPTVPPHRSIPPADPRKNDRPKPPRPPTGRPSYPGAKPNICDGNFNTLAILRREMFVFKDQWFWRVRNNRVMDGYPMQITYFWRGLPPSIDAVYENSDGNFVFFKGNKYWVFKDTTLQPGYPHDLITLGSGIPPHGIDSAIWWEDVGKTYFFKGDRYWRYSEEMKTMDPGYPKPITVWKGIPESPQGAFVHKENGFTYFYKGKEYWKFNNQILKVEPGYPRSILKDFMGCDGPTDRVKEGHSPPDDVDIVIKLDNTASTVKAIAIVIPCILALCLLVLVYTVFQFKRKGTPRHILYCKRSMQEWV

[12] = target: T2, Interstitial collagenase (Homo sapiens, UniProt P03956); assay: Affinity towards Matrix metalloprotease-1 (MMP-1)
T2 sequence (P03956 whole entry): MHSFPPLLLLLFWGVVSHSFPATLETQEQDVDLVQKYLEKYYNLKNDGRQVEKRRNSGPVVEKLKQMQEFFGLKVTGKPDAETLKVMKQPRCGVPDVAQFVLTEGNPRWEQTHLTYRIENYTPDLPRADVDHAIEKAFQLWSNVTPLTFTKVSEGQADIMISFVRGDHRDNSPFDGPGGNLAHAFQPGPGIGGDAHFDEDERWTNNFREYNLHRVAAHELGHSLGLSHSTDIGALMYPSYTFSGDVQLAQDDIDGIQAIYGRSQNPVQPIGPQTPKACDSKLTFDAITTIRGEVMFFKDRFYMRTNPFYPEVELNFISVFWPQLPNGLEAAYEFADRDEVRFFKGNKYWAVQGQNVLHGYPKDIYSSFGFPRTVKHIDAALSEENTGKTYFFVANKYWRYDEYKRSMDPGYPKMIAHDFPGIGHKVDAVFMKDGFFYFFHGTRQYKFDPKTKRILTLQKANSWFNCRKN

[13] = as §1; type: ADME, organism-based; details: rat, in vivo, iv, read-out: Vss; summary of the method: as §2
[14] = target: T3, Disintegrin and metalloproteinase domain-containing protein 17 (Sus scrofa, UniProt O77636); assay: Affinity for Tumor necrosis factor alpha converting enzyme (TACE)
T3 sequence (O77636 whole entry, the tested form may be a part): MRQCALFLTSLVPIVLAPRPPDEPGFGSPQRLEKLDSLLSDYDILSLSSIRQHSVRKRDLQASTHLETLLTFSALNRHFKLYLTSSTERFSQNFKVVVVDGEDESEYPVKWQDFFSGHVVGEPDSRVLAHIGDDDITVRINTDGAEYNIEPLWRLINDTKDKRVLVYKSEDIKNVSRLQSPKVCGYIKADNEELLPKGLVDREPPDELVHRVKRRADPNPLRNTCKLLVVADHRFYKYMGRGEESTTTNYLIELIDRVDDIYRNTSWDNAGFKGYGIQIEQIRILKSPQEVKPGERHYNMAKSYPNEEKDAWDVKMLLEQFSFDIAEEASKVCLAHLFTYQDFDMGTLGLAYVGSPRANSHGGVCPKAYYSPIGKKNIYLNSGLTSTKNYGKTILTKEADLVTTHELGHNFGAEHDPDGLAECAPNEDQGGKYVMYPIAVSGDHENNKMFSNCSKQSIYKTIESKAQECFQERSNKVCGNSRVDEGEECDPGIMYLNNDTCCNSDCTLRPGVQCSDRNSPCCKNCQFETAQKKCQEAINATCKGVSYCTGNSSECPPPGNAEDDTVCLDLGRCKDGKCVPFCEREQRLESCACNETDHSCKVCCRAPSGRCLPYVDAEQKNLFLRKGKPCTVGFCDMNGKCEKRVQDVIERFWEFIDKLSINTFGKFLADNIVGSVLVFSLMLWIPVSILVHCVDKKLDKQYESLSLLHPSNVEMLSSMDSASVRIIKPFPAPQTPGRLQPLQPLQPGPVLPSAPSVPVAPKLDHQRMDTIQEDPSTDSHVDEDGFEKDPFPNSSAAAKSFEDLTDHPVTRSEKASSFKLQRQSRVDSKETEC

[15] = (§4) Bioavailability (dose 8 mg/kg p.o.); type: ADME, organism-based, Canis lupus familiaris; details: dog, in vivo, po; summary of the method: as §2
[16] = as §4; type: ADME, organism-based; details: rat, in vivo, po; summary of the method: as §2
[17] = target: T3, Disintegrin and metalloproteinase domain-containing protein 17; assay: Inhibitory activity against porcine Tumor necrosis factor alpha converting enzyme.
[18] = target: Disintegrin and metalloproteinase domain-containing protein 17 (Homo sapiens, UniProt P78536); assay: Inhibition of Tumor necrosis factor alpha secretion in LPS-stimulated human whole blood assay; type: functional, tissue-based
Sequence of Disintegrin and metalloproteinase domain-containing protein 17 (Homo sapiens, UniProt P78536) (P78536 whole entry, the tested form may be a part): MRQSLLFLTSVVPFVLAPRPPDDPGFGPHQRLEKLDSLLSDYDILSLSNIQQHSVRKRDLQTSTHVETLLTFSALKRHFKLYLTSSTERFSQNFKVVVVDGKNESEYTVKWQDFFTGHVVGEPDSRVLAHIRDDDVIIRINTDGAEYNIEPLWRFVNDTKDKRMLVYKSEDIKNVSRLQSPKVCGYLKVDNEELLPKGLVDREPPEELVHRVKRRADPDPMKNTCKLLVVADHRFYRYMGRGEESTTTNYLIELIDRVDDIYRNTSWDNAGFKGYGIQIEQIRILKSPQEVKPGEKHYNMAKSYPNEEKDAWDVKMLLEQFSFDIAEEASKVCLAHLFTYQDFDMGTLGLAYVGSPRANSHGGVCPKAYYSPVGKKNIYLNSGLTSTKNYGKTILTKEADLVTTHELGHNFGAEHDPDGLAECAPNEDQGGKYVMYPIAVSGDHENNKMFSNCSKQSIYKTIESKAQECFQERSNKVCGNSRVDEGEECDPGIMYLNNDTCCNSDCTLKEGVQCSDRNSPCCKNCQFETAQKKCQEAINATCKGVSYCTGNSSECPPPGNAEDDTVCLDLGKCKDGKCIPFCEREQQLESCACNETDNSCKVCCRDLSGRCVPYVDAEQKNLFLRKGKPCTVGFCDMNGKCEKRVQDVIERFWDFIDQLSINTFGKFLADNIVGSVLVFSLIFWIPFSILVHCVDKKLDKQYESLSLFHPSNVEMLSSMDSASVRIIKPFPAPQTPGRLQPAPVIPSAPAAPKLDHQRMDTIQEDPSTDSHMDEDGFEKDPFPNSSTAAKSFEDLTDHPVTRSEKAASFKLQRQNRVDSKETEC

[19] = test system: Canis familiaris; assay: (§5) The compound was administered intravenously at a dose of 4 mg/Kg for determination area under curve; type: functional, organism-based; details: Canis lupus familiaris; summary of the method: as §2
[20] = test system: Rattus norvegicus; assay: as §5; type: functional, organism-based; summary of the method: as §2
[21] = test system: Rattus norvegicus; assay: as §3; type: functional, organism-based; summary of the method: as §2
[22] = test system: Canis familiaris; assay: (§6) The compound was administered intravenously at a dose of 4 mg/Kg for determination of terminal half life; type: functional, organism-based; details: Canis lupus familiaris
Summary of the method: (§7)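 Cassette dosing in Sprague Dawley rats and Beagle dogs, given intravenously at 4 mg/kg. Plasma samples were analysed by LC–MS–MS, and terminal half-life was derived from the plasma profile. Two animals per dosing group.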

[23] = test system: Rattus norvegicus; assay: as §6; type: functional, organism-based; summary of the method: as §7
[24] = test system: Canis familiaris; assay: (§8) The compound was administered orally at a dose of 8 mg/Kg for determination of t max; type: functional, organism-based; details: Canis lupus familiaris; summary of the method: as §2
[25] = test system: Rattus norvegicus; assay: as §8; type: functional, organism-based; summary of the method: as §2

Compound	Ki [6]	Ki [7]	Ki [12]	IC50 [17]	other results
Cc1cc(COc2ccc([C@]3(C)CCN([C@H](C)C(=O)NO)C3=O)cc2)c2ccccc2n1 (stereo in doubt) [listing 1 of 2 here]	10300 nM	2050 nM	30000 nM	–	Vd [1]: 0.93 L/kg; clearance [2]: 15.7 mL/min/kg; Ki [3]: 141 nM; Ki [4]: 257 nM; Ki [5]: 259 nM; Ki [8]: 1420 nM; Ki [9]: 15900 nM; Ki [10]: 4000 nM; Ki [11]: 1600 nM; Vd [13]: 2 L/kg; Ki [14]: 0.56 nM; bioavailability [15]: 32%; bioavailability [16]: 41%
C[C@H](C(=O)NO)N1CC[C@@](C)(c2ccc(Oc3ccccc3)cc2)C1=O	< 2.1 nM	< 2.8 nM	143 nM	185 nM	–
Cc1cncc(C)c1COc1ccc([C@]2(C)CCN([C@H](C)C(=O)NO)C2=O)cc1 (stereo in doubt; 5q)	–	–	–	3 nM	IC50 [18]: 6600 nM
C[C@H](C(=O)NO)N1CC[C@@](C)(c2ccc(OCc3ccncc3)cc2)C1=O	–	–	–	21 nM	IC50 [18]: 5900 nM
C[C@H](C(=O)NO)N1CC[C@@](C)(c2ccc(OCc3cccc([N+](=O)[O-])c3)cc2)C1=O	39 nM	38 nM	> 5000 nM	6 nM	–
C[C@H](C(=O)NO)N1CC[C@@](C)(c2ccc(OCc3ccc([N+](=O)[O-])cc3)cc2)C1=O	40 nM	11 nM	> 5000 nM	6 nM	–
Cc1cc(COc2ccc([C@]3(C)CCN([C@H](C)C(=O)NO)C3=O)cc2)c2ccccc2n1 (stereo in doubt; 5s)	–	–	–	1 nM	–
C[C@H](C(=O)NO)N1CC[C@@](C)(c2ccc(OCc3ccnc4ccccc34)cc2)C1=O	–	–	–	1.8 nM	IC50 [18]: 2250 nM
C[C@H](C(=O)NO)N1CC[C@@](C)(c2ccc(-c3ccccc3)cc2)C1=O	35 nM	82 nM	2290 nM	13000 nM	–
COc1cc(COc2ccc([C@]3(C)CCN([C@H](C)C(=O)NO)C3=O)cc2)cc(OC)c1	> 2000 nM	> 3000 nM	> 5000 nM	7 nM	–
C[C@H](C(=O)NO)N1CC[C@@](C)(c2ccc(OC(C)(C)C)cc2)C1=O	–	–	–	> 10000 nM	–
COc1ccc([C@]2(C)CCN([C@H](C)C(=O)NO)C2=O)cc1	9 nM	4.8 nM	92 nM	887 nM	–
C=CCOc1ccc([C@]2(C)CCN([C@H](C)C(=O)NO)C2=O)cc1	11 nM	14 nM	335 nM	97 nM	–
C[C@H](C(=O)NO)N1CC[C@@](C)(c2ccc(OCc3cc(C(F)(F)F)cc(C(F)(F)F)c3)cc2)C1=O	> 2000 nM	> 3000 nM	> 5000 nM	2 nM	–
C[C@H](C(=O)NO)N1CC[C@@](C)(c2ccccc2)C1=O	242 nM	108 nM	221 nM	2200 nM	–
Cc1cc(C)cc(COc2ccc([C@]3(C)CCN([C@H](C)C(=O)NO)C3=O)cc2)c1	1630 nM	5810 nM	4750 nM	4 nM	–
CC(C)Cc1ccc([C@]2(C)CCN([C@H](C)C(=O)NO)C2=O)cc1	586 nM	701 nM	4000 nM	1000 nM	–
Cc1cc(COc2ccc([C@]3(C)CCN([C@H](C)C(=O)NO)C3=O)cc2)c2ccccc2n1 (stereo in doubt) [listing 2 of 2 here]	–	–	–	–	AUC [19]: 4430 ng·h/mL; AUC [20]: 1810 ng·h/mL; CL (mL.min-1.kg-1) [21]: 35; T1/2 [22]: 7.1 h; T1/2 [23]: 11.8 h; Tmax [24]: 0.38 h; Tmax [25]: 0.38 h
C[C@H](C(=O)NO)N1CC[C@@](C)(c2ccc(OCc3ccccc3)cc2)C1=O	29 nM	19 nM	> 5000 nM	4 nM	–
C[C@H](C(=O)NO)N1CC[C@@](C)(c2ccc(OCc3ccccc3[N+](=O)[O-])cc2)C1=O	66 nM	35 nM	> 5000 nM	4 nM	–
Cc1cncc(C)c1COc1ccc([C@]2(C)CCN([C@H](C)C(=O)NO)C2=O)cc1 (stereo in doubt; 5p)	–	–	–	16 nM	IC50 [18]: 8100 nM
